Laboratory results: ChEMBL document CHEMBL1126916, “Cyclic GMP phosphodiesterase inhibitors. 1. The discovery of a novel potent inhibitor, 4-((3,4-(methylenedioxy)benzyl)amino)-6,7,8-trimethoxyquinazoline” (J Med Chem, 1993)

Experiments:
[1] = molecular target: T1, Phosphodiesterase 4A (Sus scrofa, UniProt O77823); experiment: Inhibition of cAMP specific phosphodiesterase from porcine aorta
T1 sequence (O77823 whole entry): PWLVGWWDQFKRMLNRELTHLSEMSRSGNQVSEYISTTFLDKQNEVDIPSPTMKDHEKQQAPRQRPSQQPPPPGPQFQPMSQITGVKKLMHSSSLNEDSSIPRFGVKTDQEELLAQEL

[2] = molecular target: T2, Phosphodiesterase 3A (Sus scrofa, UniProt Q9XSW7); experiment: Inhibition of cGMP-inhibited phosphodiesterase from porcine coronary arteries
T2 sequence (Q9XSW7 whole entry): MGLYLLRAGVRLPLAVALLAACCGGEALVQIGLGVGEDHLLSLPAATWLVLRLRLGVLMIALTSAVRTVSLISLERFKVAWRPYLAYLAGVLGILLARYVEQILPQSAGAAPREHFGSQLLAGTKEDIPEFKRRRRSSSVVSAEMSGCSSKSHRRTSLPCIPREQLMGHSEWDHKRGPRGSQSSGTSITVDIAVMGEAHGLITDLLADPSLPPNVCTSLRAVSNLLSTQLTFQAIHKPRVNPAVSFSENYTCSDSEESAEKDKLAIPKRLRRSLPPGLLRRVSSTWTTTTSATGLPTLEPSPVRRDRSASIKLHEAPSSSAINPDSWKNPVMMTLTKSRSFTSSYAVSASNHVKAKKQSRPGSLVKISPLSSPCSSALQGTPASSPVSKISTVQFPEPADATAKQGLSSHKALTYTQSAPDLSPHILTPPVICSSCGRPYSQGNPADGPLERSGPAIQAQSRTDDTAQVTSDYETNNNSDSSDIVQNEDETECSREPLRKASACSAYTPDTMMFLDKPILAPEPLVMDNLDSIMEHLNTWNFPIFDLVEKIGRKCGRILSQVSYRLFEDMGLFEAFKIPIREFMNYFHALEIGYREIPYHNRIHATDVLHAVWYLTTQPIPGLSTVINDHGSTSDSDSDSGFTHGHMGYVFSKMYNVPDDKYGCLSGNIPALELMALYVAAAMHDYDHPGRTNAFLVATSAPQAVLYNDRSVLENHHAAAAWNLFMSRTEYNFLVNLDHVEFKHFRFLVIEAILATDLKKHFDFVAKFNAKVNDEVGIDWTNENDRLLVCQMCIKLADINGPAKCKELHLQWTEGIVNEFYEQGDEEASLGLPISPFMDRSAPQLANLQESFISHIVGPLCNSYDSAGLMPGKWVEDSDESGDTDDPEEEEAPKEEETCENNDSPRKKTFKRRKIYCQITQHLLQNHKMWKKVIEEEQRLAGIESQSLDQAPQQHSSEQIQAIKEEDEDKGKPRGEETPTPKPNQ
Outline: (§1)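 Isozymes were separated from porcine aorta: type II (cGMP-stimulated), type III, and type IV (cAMP-specific). Each used [3H]cAMP at 1 μM as substrate. Compounds were tested in DMSO diluted in assay buffer over 10^-8 to 10^-4 M, with final DMSO below 0.4% (v/v). IC50 came from log concentration–inhibition curves (at least three points), as means ± SEM from at least three experiments.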

[3] = organism: Sus scrofa; experiment: Relaxant effect on PGF2-alpha precontracted pig coronary arteries; assay type: functional
Outline: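 Porcine coronary arterial strips were equilibrated at 1 g resting tension. Intact endothelium was confirmed by 7 × 10^-9 M bradykinin relaxing strips precontracted with 50 mM KCl (final concentrations). Strips were then contracted with PGF2α, final 10^-6 M, and cumulative concentration–relaxation curves were built after a plateau. Relaxation was expressed as % of the PGF2α contraction. EC50 came from the log curve, mean ± SEM, n experiments.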

[4] = molecular target: T1, Phosphodiesterase 4A; experiment: Inhibition of cAMP specific phosphodiesterase from porcine aorta
Outline: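 PDE isozymes (types I–V) separated from porcine aorta. Substrate was [3H]cGMP for types I and V and [3H]cAMP for types II, III and IV, each at 1 μM. Test agents were dissolved in DMSO and diluted in assay buffer over 10^-8 to 10^-4 M, with final DMSO below 0.4% (v/v). IC50 was taken from the log concentration–inhibition curve (at least three points), mean ± SEM of at least three experiments.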

[5] = molecular target: T1, Phosphodiesterase 4A; experiment: Inhibition of cAMP specific phosphodiesterase from porcine coronary arteries; details: in the assay text read “porcine aorta” for “porcine coronary arteries”
Outline: as §1

[6] = in the assay text read “porcine aorta” for “porcine coronary arteries”

Row | Compound | EC50 [3] [µM] | IC50 [2, 6] [µM] | IC50 [5] [µM] | IC50 [1] [µM] | other results
1 | Clc1cccc(Nc2nnc(-c3ccccc3)c3ccccc23)c1 |  |  |  | 37.2 | 
2 | COc1ccc(Cc2nccc3cc(OC)c(OC)cc23)cc1OC [PAPAVERINE] |  |  |  | 1.7 | IC50 [2]: 0.62 µM
3 | COc1cc2c(NCc3ccc4c(c3)OCO4)ncnc2c(OC)c1OC | 1.96 |  | > 100 |  | 

Second part, led by results:

Row | EC50 [3] [µM] | IC50 [2, 6] [µM] | IC50 [5] [µM] | Compound | IC50 [1] [µM] | other results
4 | 4.75 | > 100 |  | CCCOc1ccccc1-c1nc2nn[nH]c2c(=O)[nH]1 [ZAPRINAST] |  | IC50 [4]: 79.6 µM
5 |  | > 100 | 6.4 | OCCN(CCO)c1nc(N2CCCCC2)c2nc(N(CCO)CCO)nc(N3CCCCC3)c2n1 [DIPYRIDAMOLE] |  | 
